From publication PMC6437634 (Acta Pharmaceutica Sinica. B, 2018)

What was measured:
[1] = In vitro metabolic stability, human liver microsomal intrinsic clearance; type: in vitro ADME; settings: liver microsomes, pH 7.4
How it was run: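 Human liver microsomes (0.5 mg/mL) were preincubated 5 min at 37 °C with 1 μmol/L test compound in 0.1 mol/L phosphate buffer pH 7.4 with EDTA and MgCl2. NADPH started the reaction. Samples taken at 0, 5, 10 and 30 min at 37 °C were quenched with equal-volume cold acetonitrile and centrifuged. Remaining parent compound was quantified by LC–MS/MS.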

[2] = target: CYP3A4 (Homo sapiens, UniProt P08684); assay: CYPs direct inhibition CYP3A4; type: in vitro ADME; settings: liver microsomes, pH 7.4
[3] = test system: CYPs; assay: CYP time-dependent inhibition; type: in vitro ADME, human; settings: kobs lower than 200 (10^-4/min) considered no TDI inhibition
[4] = target: FGFR1 kinase (Homo sapiens, UniProt P11362); assay: ELISA kinase assay FGFR1; type: biochemical
Chain of FGFR1 kinase (P11362 22-822): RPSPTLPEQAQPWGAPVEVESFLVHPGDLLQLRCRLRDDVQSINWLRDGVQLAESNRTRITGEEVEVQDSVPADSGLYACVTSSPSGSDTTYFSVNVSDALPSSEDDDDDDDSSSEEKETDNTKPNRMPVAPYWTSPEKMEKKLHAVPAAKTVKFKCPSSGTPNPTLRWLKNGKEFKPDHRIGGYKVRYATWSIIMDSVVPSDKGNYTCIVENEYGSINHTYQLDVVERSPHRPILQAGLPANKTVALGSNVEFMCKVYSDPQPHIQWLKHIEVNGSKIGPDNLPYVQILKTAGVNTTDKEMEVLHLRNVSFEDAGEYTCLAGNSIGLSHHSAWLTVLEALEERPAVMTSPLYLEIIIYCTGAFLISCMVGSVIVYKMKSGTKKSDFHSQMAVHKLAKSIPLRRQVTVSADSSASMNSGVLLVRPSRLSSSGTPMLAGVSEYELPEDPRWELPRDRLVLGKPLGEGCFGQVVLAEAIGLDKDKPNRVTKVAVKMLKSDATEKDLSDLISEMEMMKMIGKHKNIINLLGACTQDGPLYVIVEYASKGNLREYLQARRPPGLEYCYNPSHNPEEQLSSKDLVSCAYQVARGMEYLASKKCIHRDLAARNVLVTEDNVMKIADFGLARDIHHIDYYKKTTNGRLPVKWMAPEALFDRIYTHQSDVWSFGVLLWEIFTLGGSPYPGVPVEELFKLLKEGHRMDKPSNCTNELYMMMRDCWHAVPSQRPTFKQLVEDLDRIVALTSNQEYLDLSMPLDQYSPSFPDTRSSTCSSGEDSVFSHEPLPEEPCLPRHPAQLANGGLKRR

Chain of CYP3A4 (P08684 whole entry): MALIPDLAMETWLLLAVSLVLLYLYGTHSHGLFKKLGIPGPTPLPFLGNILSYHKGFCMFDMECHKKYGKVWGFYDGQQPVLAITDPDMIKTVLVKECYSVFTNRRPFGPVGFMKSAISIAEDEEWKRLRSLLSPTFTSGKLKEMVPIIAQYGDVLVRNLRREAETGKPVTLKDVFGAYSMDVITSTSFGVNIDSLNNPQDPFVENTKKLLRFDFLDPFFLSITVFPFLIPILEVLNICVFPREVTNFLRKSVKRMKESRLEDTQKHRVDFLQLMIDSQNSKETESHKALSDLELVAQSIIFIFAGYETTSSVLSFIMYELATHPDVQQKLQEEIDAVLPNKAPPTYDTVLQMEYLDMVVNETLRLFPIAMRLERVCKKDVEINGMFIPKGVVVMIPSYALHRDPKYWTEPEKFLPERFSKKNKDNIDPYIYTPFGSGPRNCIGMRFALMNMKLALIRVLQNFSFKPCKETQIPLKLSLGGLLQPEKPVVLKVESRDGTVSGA

Row | Structure (SMILES) | microsomal CLint at 1 μmol/L [1] [µL/min/mg] | inhibition at 20 min, 10 μmol/L [2] [%] | FGFR1 enzymatic inhibitory activity (in words) [4] | also measured
1 | COc1cc(CCc2cnc3ccn(S(=O)(=O)c4c[nH]cn4)c3n2)cc(OC)c1 [Compound 12, 5-((1H-Imidazol-4-yl)sulfonyl)-3-(3,5-dimethoxyphenethyl)-5H-pyrrolo[2,3-b]pyrazine] | 38 | 96 | – | TDI (time-dependent inhibition), CYPs affected [3]: No inhibition
2 | COc1cc(OC)c(Cl)c(CCc2cnc3ccn(S(=O)(=O)c4ccccc4)c3n2)c1Cl [Compound 7, 3-(2,6-Dichloro-3,5-dimethoxyphenethyl)-5-(phenylsulfonyl)-5H-pyrrolo[2,3-b]pyrazine] | – | – | – | IC50 [4]: 14 nM
3 | COc1cc(CCc2cnc3ccn(S(=O)(=O)c4cn(CCF)cn4)c3n2)c(F)c(OC)c1 [Compound 33, 3-(2-Fluoro-3,5-dimethoxyphenethyl)-5-((1-(2-fluoroethyl)-1H-imidazol-4-yl)sulfonyl)-5H-pyrrolo[2,3-b]pyrazine] | – | – | equipotent enzymatic activity as compound 32 | –
4 | COc1cc(OC)c(Cl)c(CCc2cnc3ccn(S(=O)(=O)c4c[nH]cn4)c3n2)c1Cl [Compound 29] | 50 | 90 | picomolar range | TDI (time-dependent inhibition), CYPs affected [3]: No inhibition
5 | CCOc1cccc(CCc2cnc3ccn(S(=O)(=O)c4cn(C)cn4)c3n2)c1 [Compound 30, 3-(3-Ethoxyphenethyl)-5-((1-methyl-1H-imidazol-4-yl)sulfonyl)-5H-pyrrolo[2,3-b]pyrazine] | – | – | decreased dramatically | –
6 | COc1cc(CCc2cnc3ccn(S(=O)(=O)c4cn(C)cn4)c3n2)c(F)c(OC)c1 [Compound 32, 3-(2-Fluoro-3,5-dimethoxyphenethyl)-5-((1-methyl-1H-imidazol-4-yl)sulfonyl)-5H-pyrrolo[2,3-b]pyrazine] | – | – | – | IC50 [4]: 0.4 nM
7 | COc1cc(OC)c(F)c(/C=C/c2cnc3ccn(S(=O)(=O)c4cn(C)cn4)c3n2)c1F [Compound 34, (E)-3-(2,6-Difluoro-3,5-dimethoxystyryl)-5-((1-methyl-1H-imidazol-4-yl)sulfonyl)-5H-pyrrolo[2,3-b]pyrazine] | – | – | equipotent enzymatic activity as compound 32 | –
8 | COc1cc(CCc2cnc3ccn(S(=O)(=O)c4cn(C)cn4)c3n2)cc(OC)c1 [Compound 20] | 212 | 88 | single digit nanomolar activity | –
9 | COc1cc(CCc2cnc3ccn(S(=O)(=O)c4ccccc4)c3n2)cc(OC)c1 [Compound 5, 3-(3,5-Dimethoxyphenethyl)-5-(phenylsulfonyl)-5H-pyrrolo[2,3-b]pyrazine] | – | – | – | FGFR1 inhibition ratio ([4]; at 0.1 μmol/L): about 75%
